One compound from ChEMBL document CHEMBL4715754, “Slowing down fat digestion and absorption by an oxadiazolone inhibitor targeting selectively gastric lipolysis” (2016) can be followed below.

Assay [1] deals with T1, Gastric triacylglycerol lipase (Canis lupus familiaris) (UniProt P80035).
T1 sequence (whole entry): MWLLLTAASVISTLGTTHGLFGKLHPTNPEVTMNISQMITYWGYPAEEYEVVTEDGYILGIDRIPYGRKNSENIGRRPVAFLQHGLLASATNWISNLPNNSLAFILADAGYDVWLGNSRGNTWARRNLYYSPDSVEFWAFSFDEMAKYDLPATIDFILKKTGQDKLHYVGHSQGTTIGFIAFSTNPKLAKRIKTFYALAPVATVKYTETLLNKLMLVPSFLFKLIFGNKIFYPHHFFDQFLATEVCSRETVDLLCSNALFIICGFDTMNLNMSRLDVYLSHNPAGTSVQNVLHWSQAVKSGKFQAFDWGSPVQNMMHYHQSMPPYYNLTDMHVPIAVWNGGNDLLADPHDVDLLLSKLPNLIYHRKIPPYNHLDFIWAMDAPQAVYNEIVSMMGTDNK
In words: Inhibition of recombinant dog gastric lipase assessed as residual activity at 4.1 mg/ml under gastric phase at pH 5.5 using solid test meal measured up to 30 mins relative to control. Conditions: time min <=30. The essentials: (§1)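 Gastric phase: 15 mL liquid or solid test meal (506 mg TAG) premixed with 734 µL of 4.1 mg/mL DMSO stock (2.94 mg, 7.262 µmol), then DGL to 17 µg/mL final, pH 5.5, 37 °C, stirred. Samples at 1, 15, 29 min; residual DGL activity by pH-stat; lipolysis level from TLC-FID of lipid extracts. DMSO-only controls; n = 3.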

In assay [2] the target is T2, Pancreatic lipase-related protein 2 (Cavia porcellus) (UniProt P81139).
T2 sequence (whole entry): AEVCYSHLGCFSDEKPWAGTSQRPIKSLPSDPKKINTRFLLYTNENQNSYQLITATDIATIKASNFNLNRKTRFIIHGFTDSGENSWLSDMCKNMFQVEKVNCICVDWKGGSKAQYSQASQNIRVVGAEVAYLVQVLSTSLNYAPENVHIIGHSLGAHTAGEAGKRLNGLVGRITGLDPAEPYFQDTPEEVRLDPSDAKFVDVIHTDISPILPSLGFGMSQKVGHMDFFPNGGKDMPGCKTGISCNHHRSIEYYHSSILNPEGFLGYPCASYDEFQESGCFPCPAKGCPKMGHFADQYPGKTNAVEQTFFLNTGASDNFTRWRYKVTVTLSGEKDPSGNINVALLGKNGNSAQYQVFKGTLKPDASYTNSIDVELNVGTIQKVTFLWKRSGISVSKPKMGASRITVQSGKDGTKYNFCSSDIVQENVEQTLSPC
In words: Inhibition of recombinant guinea pig PL-RP2 expressed in Aspergillus oryzae at 20:1 molar excess compound concentration preincubated for 30 mins at 25 degreeC relative to control.

The target of assay [3] is T3, Pancreatic triacylglycerol lipase (Sus scrofa) (UniProt P00591).
T3 sequence (whole entry): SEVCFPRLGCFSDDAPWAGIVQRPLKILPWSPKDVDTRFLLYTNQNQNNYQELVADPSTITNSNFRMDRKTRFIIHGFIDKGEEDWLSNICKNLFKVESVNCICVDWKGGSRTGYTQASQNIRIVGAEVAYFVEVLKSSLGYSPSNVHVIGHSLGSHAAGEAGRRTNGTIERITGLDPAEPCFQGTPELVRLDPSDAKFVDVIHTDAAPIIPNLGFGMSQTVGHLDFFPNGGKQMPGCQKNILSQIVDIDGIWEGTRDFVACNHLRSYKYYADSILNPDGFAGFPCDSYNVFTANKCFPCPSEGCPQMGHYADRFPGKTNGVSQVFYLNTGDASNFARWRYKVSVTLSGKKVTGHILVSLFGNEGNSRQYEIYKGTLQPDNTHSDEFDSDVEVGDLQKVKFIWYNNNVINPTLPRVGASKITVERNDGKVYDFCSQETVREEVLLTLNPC
Description: Inhibition of porcine pancreatic lipase assessed as lipolysis level at 4.1 mg/ml under duodenal phase at pH 6.5 using liquid test meal measured at 45 mins (reference value: 58 +/- 3.1 %). Also noted: scale not given: the % may be the effect or the level left.

In assay [4] the target is T2, Pancreatic lipase-related protein 2 (Cavia porcellus). In words: Inhibition of recombinant guinea pig PL-RP2 expressed in Aspergillus oryzae at 4:1 molar excess compound concentration preincubated for 30 mins at 25 degreeC relative to control.
The target in assay [5] is T1, Gastric triacylglycerol lipase (Canis lupus familiaris). Description: Inhibition of recombinant dog gastric lipase at 4:1 molar excess compound concentration preincubated for 30 mins at 25 degreeC relative to control.
Assay [6] shares this target. Description: Inhibition of recombinant dog gastric lipase assessed as residual activity at 4.1 mg/ml under gastric phase at pH 5.5 using liquid test meal measured up to 30 mins relative to control. As to conditions: time min <=30. The essentials:
as §1

One may read the inhibition as the change of the read-out against control, counted positive when it falls. On to `O=c1oc(OCCOCc2ccccc2)nn1-c1cccc(Oc2ccccc2)c1`, for which the values for the Activity in assay [1], in assay [3] and in assay [6] were 2.8%, 48.1% and 0%, respectively. For the same compound, the values for the inhibition in assay [2], in assay [4] and in assay [5] were 62.1%, 60.6% and 87.6%, respectively.
